The target of experiment [1] is Ribosome. Put plainly: Inhibition of bacterial translation by blocking the function of the ribosomal GTPase center. It is filed as subcellular, Escherichia coli.
Experiment [2] has as its system Ribosome. Put plainly: Inhibition of bacterial translation by blocking the function of the ribosomal GTPase center at 400 uM concentration. The experiment is classed as subcellular. Conditions: Escherichia coli. The gist of the method:
(§1)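 Translation inhibition was tested at a single compound concentration, since limited solubility ruled out dose-response data at higher concentrations. Percent inhibition is the mean of three replicate experiments per compound (±10%).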

Experiment [3] deals with Ribosome. Put plainly: Inhibition of bacterial translation by blocking the function of the ribosomal GTPase center at 150 uM concentration. The experiment is classed as subcellular. Conditions: Escherichia coli. An outline of the steps: as §1
Experiment [4] concerns Ribosome. Put plainly: Inhibition of bacterial translation by blocking the function of the ribosomal GTPase center at 15 uM concentration. The experiment is classed as subcellular. To be noted: Escherichia coli. An outline of the steps:
as §1

Experiment [5] relates to Ribosome. Put plainly: Inhibition of bacterial translation by blocking the function of the ribosomal GTPase center at 0.17 uM concentration. It is filed as subcellular. Conditions: Escherichia coli. An outline of the steps: as §1

Broadly, the IC50 is the concentration at which inhibition is half-maximal. A higher IC50 goes with weaker potency in that assay. Broadly, the inhibition is the drop in the measured response relative to a control, in per cent. Low values mean a response near the control, high ones a response far below the control.

With `C=C(NC(=O)c1csc(-c2cccnc2)n1)C(=O)N[C@@H](Cc1cn(C(=O)OC(C)(C)C)c2ccccc12)C(=O)OC`, at Ribosome [1], half-maximal inhibition (IC50) was put at 40 µM.

The compound `C=C(NC(=O)c1cnccn1)C(=O)NC(=C)C(=O)OC` displayed an inhibition in the experiment on Ribosome [2] of 30%.

`C=C(NC(=O)c1ccccn1)C(=O)N[C@@H](COC(C)(C)C)C(=O)OC` came in with an inhibition in the experiment on Ribosome [2] of 40%.

As for `C=C(NC(=O)c1cnccn1)C(=O)N1CCC[C@H]1C(=O)OC`, the inhibition in the experiment on Ribosome [2] was found to be 25%.

The compound `C=C(NC(=O)c1csc(-c2cccnc2)n1)C(=O)N1CCC[C@H]1C(=O)OC` showed an inhibition in the experiment on Ribosome [2] of 20%.

In the experiment with Ribosome [3], `C=C(NC(=O)c1ccccn1)C(=O)N[C@@H](Cc1cn(C(=O)OC(C)(C)C)c2ccccc12)C(=O)OC` had an inhibition of 20%.

In the experiment on Ribosome [3], `C=C(NC(=O)c1csc(-c2ccncc2)n1)C(=O)N[C@@H](COC(C)(C)C)C(=O)OC` had an inhibition of 5%.

In the experiment with Ribosome [4], `C=C(NC(=O)c1csc(-c2cccnc2)n1)C(=O)N[C@@H](Cc1c[nH]c2ccccc12)C(=O)OC` came in with an inhibition of 20%.

Take `C=C(NC(=O)c1ccccn1)C(=O)N1CCC[C@H]1C(=O)OC`: in the experiment on Ribosome [2], the inhibition was 4%.

`C=C(NC(=O)C(=C)NC(=O)c1csc(C2=N[C@@H]3c4csc(n4)[C@H]4NC(=O)c5csc(n5)[C@H]([C@](C)(O)[C@@H](C)O)NC(=O)[C@H]5CSC(=N5)/C(=C/C)NC(=O)[C@H]([C@@H](C)O)NC(=O)c5csc(n5)[C@]3(CC2)NC(=O)[C@H](C)NC(=O)C(=C)NC(=O)[C@H](C)NC(=O)[C@H]([C@@H](C)CC)N[C@@H]2C=Cc3c([C@H](C)O)cc(nc3[C@H]2O)C(=O)O[C@@H]4C)n1)C(N)=O`: the inhibition in the experiment with Ribosome [5] stood at 50%.

Turning to `C=C(NC(=O)c1cnccn1)C(=O)N[C@@H](COC(C)(C)C)C(=O)OC`, the inhibition in the experiment with Ribosome [2] was 15%.

Take `C=C(NC(=O)c1cnccn1)C(=O)N[C@@H](Cc1cn(C(=O)OC(C)(C)C)c2ccccc12)C(=O)OC`: the inhibition with Ribosome [3] stood at 10%.

Turning to `C=C(NC(=O)c1csc(-c2cccnc2)n1)C(=O)N[C@@H](COC(C)(C)C)C(=O)OC`, the inhibition with Ribosome [2] was 30%.

Source of the values: ChEMBL document CHEMBL1139553, “Synthesis of dehydroalanine fragments as thiostrepton side chain mimetics” (Bioorg Med Chem Lett, 2005).
